This note sets out measurements from PMC7906539 (Medicinal chemistry research : an international journal for …, 2020).

The subject of data set [1] is SH-SY5Y cells. Put plainly: Cytotoxicity assay. Format: cell-based. To be noted: SH-SY5Y cells, 24 h incubation, CellTiter-Glo. Put shortly: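 SH-SY5Y cells seeded at 6000/well in 1:1 EMEM/F12 with 10% FBS. Exposure 24 h at 37 °C, then CellTiter-Glo luminescence read. Percent cytotoxicity normalized to DMSO controls.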
On the technique in general: ATP-based viability assays read luminescence as a measure of living cells.

The target of data set [2] is His-mHtt and GST-CaM (CaM–mHtt interaction) (Homo sapiens, UniProt P0DP23+P42858). Put plainly: CaM/mHtt AlphaScreen binding assay. The conditions noted are these: read-out: AlphaScreen CaM–mHtt, IC50; triplicate. The method in brief: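 His-mHtt (10 nM) preincubated 30 min with test compound, then GST-CaM (10 nM) added for 60 min at room temperature. Ni-chelate acceptor (10 μg/mL) and glutathione donor beads (15 μg/mL) are added for 2 h, then Alpha counts are read. Final 300–0.002 μM, triplicate; % inhibition normalized to DMSO controls.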
Background: In Alpha technology, singlet oxygen from a donor bead excites a nearby acceptor bead.

Data set [3] addresses death-associate protein kinase 1 (DAPK1) (Homo sapiens, UniProt P53355). Kind of data set: CaM-dependent kinase assay. To be noted: single concentration of 100 μM, in the presence of CaM. The data set is classed as biochemical. Put shortly: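 Recombinant DAPK1 (25 ng), run with ADP-Glo at 5 μM ATP with native swine myelin basic protein as substrate, in the presence of CaM. Test compound is added at a single 100 μM (DMSO) and reacted 60 min at room temperature. Luminescence is read, and activity is expressed as percent of the no-compound reaction. Three experiments, ≥2 replicates each; mean ± SEM.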

Data set [4] concerns mHtt toxicity in PC12 cells. Kind of data set: Protection against mHtt toxicity in neuronal cell model for HD. To be noted: three different concentrations. The data set is classed as cell-based. Put shortly: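 Each experiment run at least three times; values reported as mean ± standard error of the mean.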
Data set [5] has as its system calcium/CaM-dependent kinase 2γ (CaMK2γ). Kind of data set: CaM-dependent kinase assay. The data set is classed as biochemical, Human. The conditions noted are these: single concentration of 100 μM, in the presence of CaM. The method in brief:
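ADP-Glo reaction with CaMK2γ (12 ng), 25 μM ATP and Autocamtide-2 substrate, carried out with CaM present. Test compound is at a single 100 μM from DMSO; incubation 60 min at room temperature. Luminescent readout gives percent enzyme activity relative to the reaction without compound. Run three times with at least two replicates per experiment; mean ± SEM.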

A short description of data set [6]: PAMPA permeability. Format: in vitro ADME. A general note: In PAMPA a lipid-coated filter parts donor from acceptor wells.
Data set [7] is described as follows: Kinetic solubility. The data set is classed as physicochemical.

≈ marks a conversion by molar mass, not a printed value. Entries after “also recorded” stand apart in the source; their conditions may differ.

Sequence of death-associate protein kinase 1 (DAPK1) (P53355 1-363): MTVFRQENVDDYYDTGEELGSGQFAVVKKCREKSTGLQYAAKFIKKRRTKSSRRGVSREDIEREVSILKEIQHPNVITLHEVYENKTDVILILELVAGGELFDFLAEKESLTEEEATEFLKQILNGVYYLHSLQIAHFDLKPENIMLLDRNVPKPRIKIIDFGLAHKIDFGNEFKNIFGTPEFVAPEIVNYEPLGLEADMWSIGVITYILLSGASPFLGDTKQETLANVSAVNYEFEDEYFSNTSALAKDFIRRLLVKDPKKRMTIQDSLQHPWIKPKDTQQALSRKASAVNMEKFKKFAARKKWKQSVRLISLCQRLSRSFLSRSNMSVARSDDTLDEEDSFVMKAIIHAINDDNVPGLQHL
Sequence of His-mHtt and GST-CaM (CaM–mHtt interaction) (P42858 whole entry, one chain of several): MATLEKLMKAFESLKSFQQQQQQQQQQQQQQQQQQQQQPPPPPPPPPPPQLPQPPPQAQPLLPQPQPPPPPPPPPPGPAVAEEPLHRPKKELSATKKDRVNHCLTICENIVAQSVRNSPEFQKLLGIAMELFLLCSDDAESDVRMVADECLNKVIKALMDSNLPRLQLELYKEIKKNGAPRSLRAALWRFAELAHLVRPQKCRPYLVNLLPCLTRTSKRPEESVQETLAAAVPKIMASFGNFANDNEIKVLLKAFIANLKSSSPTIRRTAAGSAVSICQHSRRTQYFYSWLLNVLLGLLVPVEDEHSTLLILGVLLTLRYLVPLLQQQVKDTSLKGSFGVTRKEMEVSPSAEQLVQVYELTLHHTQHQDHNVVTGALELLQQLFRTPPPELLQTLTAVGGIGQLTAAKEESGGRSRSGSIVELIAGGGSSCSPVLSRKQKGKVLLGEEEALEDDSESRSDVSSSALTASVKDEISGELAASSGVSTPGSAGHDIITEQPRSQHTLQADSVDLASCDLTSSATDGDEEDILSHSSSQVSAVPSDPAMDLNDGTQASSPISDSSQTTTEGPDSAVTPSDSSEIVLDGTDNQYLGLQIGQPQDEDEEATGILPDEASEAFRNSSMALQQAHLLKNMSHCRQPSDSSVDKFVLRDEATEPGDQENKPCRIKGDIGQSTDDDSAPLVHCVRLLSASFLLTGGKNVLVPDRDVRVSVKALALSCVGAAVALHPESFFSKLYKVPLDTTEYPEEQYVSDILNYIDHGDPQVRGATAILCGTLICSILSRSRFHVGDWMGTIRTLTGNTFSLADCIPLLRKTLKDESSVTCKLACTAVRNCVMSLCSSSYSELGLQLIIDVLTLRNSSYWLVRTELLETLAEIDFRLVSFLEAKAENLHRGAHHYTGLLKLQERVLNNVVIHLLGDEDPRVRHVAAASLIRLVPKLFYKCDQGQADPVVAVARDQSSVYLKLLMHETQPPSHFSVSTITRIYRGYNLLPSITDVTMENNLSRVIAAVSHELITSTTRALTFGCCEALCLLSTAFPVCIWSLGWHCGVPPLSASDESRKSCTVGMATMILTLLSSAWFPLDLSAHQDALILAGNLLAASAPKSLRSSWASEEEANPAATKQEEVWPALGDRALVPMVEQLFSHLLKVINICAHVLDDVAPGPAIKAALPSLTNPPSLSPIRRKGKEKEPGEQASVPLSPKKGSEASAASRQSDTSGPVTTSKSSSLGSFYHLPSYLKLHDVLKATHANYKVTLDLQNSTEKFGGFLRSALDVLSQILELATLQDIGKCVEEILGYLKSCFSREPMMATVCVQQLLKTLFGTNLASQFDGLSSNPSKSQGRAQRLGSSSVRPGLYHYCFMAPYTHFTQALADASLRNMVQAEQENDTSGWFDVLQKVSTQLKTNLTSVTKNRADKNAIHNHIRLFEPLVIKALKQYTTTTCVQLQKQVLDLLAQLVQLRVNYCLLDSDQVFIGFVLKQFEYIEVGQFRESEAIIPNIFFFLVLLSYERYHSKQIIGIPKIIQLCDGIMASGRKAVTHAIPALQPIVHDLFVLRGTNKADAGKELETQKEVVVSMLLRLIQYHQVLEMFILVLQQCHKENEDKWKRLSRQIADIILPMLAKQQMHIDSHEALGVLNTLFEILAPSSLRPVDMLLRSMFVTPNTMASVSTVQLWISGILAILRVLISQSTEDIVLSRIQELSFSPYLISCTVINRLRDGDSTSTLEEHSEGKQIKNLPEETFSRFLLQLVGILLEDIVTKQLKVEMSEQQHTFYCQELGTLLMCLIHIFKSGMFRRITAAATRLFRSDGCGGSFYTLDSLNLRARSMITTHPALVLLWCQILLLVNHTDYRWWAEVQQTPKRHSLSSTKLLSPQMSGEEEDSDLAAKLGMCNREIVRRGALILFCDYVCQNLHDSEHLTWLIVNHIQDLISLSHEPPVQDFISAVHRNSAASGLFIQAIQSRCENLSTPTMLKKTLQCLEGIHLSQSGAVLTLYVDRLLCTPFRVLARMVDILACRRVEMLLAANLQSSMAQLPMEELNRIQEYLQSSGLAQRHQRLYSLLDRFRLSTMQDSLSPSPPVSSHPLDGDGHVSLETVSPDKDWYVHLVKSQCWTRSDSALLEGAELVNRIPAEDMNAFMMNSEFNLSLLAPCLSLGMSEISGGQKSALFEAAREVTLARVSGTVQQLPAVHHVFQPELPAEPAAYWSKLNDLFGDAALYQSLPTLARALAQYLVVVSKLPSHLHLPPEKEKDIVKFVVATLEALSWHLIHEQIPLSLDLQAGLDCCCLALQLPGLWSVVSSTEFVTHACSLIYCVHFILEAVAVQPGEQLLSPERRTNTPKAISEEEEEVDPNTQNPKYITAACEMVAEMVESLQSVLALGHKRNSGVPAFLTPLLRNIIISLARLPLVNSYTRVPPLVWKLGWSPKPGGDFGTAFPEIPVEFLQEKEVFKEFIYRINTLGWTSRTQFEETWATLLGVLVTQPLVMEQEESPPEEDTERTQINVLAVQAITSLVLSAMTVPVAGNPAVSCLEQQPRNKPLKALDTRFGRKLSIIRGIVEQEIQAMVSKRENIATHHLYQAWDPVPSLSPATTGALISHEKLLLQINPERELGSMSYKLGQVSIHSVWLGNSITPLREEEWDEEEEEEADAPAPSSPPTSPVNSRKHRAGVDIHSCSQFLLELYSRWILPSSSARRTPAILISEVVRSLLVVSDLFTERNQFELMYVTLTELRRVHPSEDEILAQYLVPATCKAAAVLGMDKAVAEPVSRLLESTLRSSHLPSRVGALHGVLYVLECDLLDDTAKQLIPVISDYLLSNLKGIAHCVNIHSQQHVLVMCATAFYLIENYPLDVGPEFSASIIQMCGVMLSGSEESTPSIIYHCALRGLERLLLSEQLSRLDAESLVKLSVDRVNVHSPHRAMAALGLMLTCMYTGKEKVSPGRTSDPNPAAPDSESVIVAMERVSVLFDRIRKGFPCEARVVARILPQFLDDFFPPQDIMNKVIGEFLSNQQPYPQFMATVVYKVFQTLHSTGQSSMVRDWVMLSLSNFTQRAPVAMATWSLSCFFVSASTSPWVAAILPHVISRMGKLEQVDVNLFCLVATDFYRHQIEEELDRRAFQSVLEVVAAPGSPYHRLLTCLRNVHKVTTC

In the case of `C=C1CCN([C@@H](CC(C)C)C(=O)NCc2ccc(Cl)c(C(F)(F)F)c2)S(=O)(=O)c2ccccc21` [Compound 9d, (S)-N-(4-Chloro-3-(trifluoromethyl)benzyl)-4-methyl-2-(5-methylene-1,1-dioxido-4,5-dihydrobenzo[f][1,2]thiazepin-2 (3H)-yl)pentanamide], the “Cytotoxicity (SH-SY5Y cells, 24 h)” value in data set [1] was above 300 µM. Also, in data set [2], the half-maximal inhibitory concentration (IC50) worked out at 1380 nM. In addition, the “Inhibition of DAPK1 enzyme activity (in words)” value in data set [3] is “did not significantly inhibit”. Moreover, the “Protection against mHtt toxicity (in words)” value in data set [4] is “barely measurable activity; also recorded: do not show protection; also recorded: no significant rescue of the toxicity”. The “Inhibition of CaMK2γ enzyme activity (in words)” value in data set [5] was “did not significantly inhibit”.
As to `C=C1CCN([C@@H](CC(C)C)C(=O)NCCc2ccc(Cl)c(Cl)c2)S(=O)(=O)c2ccccc21` [Compound 9h, (S)-N-(3,4-Dichlorophenethyl)-4-methyl-2-(5-methylene-1,1-dioxido-4,5-dihydrobenzo[f][1,2]thiazepin-2(3H)-yl) pentanamide], the “permeability (PAMPA assay)” value in data set [6] came out at 7.6e-07 cm/s. Further, the “Cytotoxicity (SH-SY5Y cells, 24 h)” value in data set [1] was above 300 µM. Moreover, in data set [2], the concentration for half-maximal inhibition (IC50) is 550 nM. Further, the kinetic solubility in data set [7] is 0.6 µM (≈ 0.297 µg/mL). The “Inhibition of DAPK1 enzyme activity (in words)” value in data set [3] is on record as “but not DAPK1 activity”. In data set [4], the “Protection against mHtt toxicity (in words)” value was “barely measurable activity; also recorded: do not show protection; also recorded: did not show any significant effect”. Besides, the “Inhibition of CaMK2γ enzyme activity (in words)” value in data set [5] was “statistically significant impact; also recorded: statistically significant effect on inhibition”.

Broadly, the IC50 is the midpoint of a concentration-inhibition curve.
